LMPTP inh = blocks human LMPTP phosphatase; recombinant LMPTP-A, OMFP fluorogenic substrate, fluorescence intensity; actives 0.22% (n = 360,000); inhibition, % at 20 µM; P24666;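 active means compounds that cut the enzyme signal by at least half of the control window in the single-dose screen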;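 further: plate controls were DMSO wells with enzyme plus substrate for no effect and substrate without enzyme for full effect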
Target sequence (P24666 whole entry, looked up): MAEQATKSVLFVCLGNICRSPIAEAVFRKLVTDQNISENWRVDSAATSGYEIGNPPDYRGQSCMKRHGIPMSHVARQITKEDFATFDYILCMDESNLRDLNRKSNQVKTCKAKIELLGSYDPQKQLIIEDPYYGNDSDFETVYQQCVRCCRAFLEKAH
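Assay system: LMPTP-A, protein tyrosine phosphatase of low molecular weight / Medium: pH 6.0 Bis-Tris buffer with DTT and Triton X-100 / Schedule: 50 min enzyme reaction at room temperature, protected from light / Measured by: endpoint fluorescence intensity from OMFP dephosphorylation / Read-out basis: % inhibition relative to no-enzyme and uninhibited control wells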
Scp-1 inhibitor = blocks human Scp-1 phosphatase activity | Q9GZU7 | Recombinant Scp1, phosphopeptide, malachite green phosphate absorbance | inhibition, % at 20 µM | actives 0.88% (n = 340,000) | AID 493091;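 active means inhibition above about 50% at 20 µM, limit read from the data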;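 further: plate controls were DMSO wells with enzyme for no effect and wells lacking enzyme for full effect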
Target sequence (Q9GZU7 76-261 limits assumed): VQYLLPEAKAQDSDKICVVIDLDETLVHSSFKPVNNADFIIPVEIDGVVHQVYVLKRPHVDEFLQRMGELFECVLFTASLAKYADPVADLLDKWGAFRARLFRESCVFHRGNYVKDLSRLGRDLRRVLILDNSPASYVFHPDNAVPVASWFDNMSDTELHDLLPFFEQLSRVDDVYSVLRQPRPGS
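System: truncated SCP-1 phosphatase (76-261aa); medium: Tris acetate buffer pH 5.5 with MgCl2 and Tween-20; incubation: 45 min room-temperature reaction, 5 min colour, 30 min stabiliser; compound: single 20 µM dose, 1% DMSO; reagent: Phosphorylated 17-residue peptide substrate; read-out: % inhibition at 20 µM; technique: colorimetric free-phosphate detection, absorbance 630 nm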
GRK2 inh = human GRK2 inhibition via aptamer displacement | inhibition of aptamer binding, % at 10 µM | bead flow cytometry, FAM-aptamer displacement from GRK2 | actives 0.59% (n = 330,000) | P25098 | AID 488847;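 active means inhibition of aptamer binding above 40%, roughly 3 SD of noise, on plates passing a quality check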;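 further: median bead fluorescence of bound FAM aptamer so fluorescent compounds give negative values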
STEP block = STEP (human) phosphatase inhibition; P54829; recombinant STEP, OMFP fluorogenic substrate, fluorescence; inhibition, % at 20 µM; actives 0.25% (n = 360,000); AID 588621;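 active means inhibition at 20 µM, scaled per plate between control wells, above about 37%, limit read from the data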;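 further: 0% = DMSO with enzyme and substrate and 100% = substrate only without enzyme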
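System: isolated STEP enzyme; schedule: 20 min enzyme reaction at room temperature, protected from light; medium: Bis-Tris buffer pH 6.0, 2.5 mM DTT, 0.005% Tween 20; signal: fluorescence, 480/540 nm; dosing: single compound dose of 20 µM, 1% DMSO final; also added: OMFP substrate, 25 µM final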
DNMT1 block = inhibitors of human DNMT1. P26358. DNMT1 molecular beacon, Hinp1I cleavage, fluorescence. inhibition (reported as % activation of signal), % at 10 µM. actives 0.83% (n = 360,000); in the data active means inhibition above about 50%
SUMO1 PPI mod = SUMO1-SIM interaction modulation. P63165. SUMO1 binding to a labelled peptide, TR-FRET, 1 h. inhibition, % at 20 µM. actives 0.33% (n = 360,000). AID 602429; in the data active means inhibition above about 37%
Target sequence (P63165 whole entry, looked up): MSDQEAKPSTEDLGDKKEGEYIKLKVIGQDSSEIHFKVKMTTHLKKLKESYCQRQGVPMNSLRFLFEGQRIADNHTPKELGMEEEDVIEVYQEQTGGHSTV
GRK2 inh confirm = human GRK2 inhibition confirmation, cherry pick 1. shares compounds with GRK2 inh. bead-bound GRK2, FAM-aptamer displacement, flow cytometry. aptamer displacement, % at 10 µM. actives 4% (n = 2,000). AID 504451;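 active means aptamer displacement above 40%, near three times the noise of non-fluorescent compounds, on plates passing quality checks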;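 further: negative values mostly reflect intrinsic compound fluorescence rather than true enhancement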
Aptamer quench = quenches fluorescent RNA aptamer, GRK2 hit artifact; shares compounds with GRK2 inh; Fluorescent RNA aptamer beads, quenching, flow cytometry; active compounds read high; fluorescence change (kMESF span), kMESF (concentration not given with the values); 110 tested, under 10 active; AID 504521;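 active means compounds whose bead fluorescence drops by more than 37 kMESF across the dose range, marking them as dye quenchers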
FAM quench CP1 = aptamer fluorescence quenching in GRK2 counter-screen; Carboxyfluorescein RNA aptamer on beads, flow cytometry quenching; active compounds read low; fluorescence response (% of DMSO), % at 10 µM; AID 504580; shares compounds with GRK2 inh; 2,000 tested, under 10 active;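 active means compounds that quench the bead-bound fluorescent RNA probe, cutting fluorescence to under half of the solvent control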;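 further: counterscreen run without GRK2 so only probe quenching by compound is measured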
GRK2 confirm 2 = confirmation of human GRK2 inhibitors binding RNA aptamer site; shares compounds with GRK2 inh; bead-bound GRK2, FAM-aptamer displacement, flow cytometry; inhibition of aptamer binding, % at 10 µM; 360 tested, under 10 active; AID 504782;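 active means inhibition of aptamer binding above 40%, about triple the noise seen with nonglowing compounds, on plates passing quality control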;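 further: negative values mostly come from compounds that fluoresce themselves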
FAM quench CP2 = aptamer fluorescence quenching in GRK2 counter-screen; shares compounds with GRK2 inh; carboxyfluorescein RNA aptamer beads, flow cytometry quenching; active compounds read low; fluorescence response vs DMSO, % at 10 µM; 360 tested, under 10 active;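 active means response vs DMSO under 50%, meaning signal dropped by over half, treated as fluorescence quencher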;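 further: labelled aptamer on streptavidin beads without GRK2 as a quench counter-screen; 100% = bead fluorescence of DMSO wells and lower means quenching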
Active calls of the source: *; u = inconclusive; x = no result given. This is a sample that favours compounds with a hit; in the whole collection about 2.1% have one here.

SMILES	LMPTP inh	Scp-1 inhibitor	GRK2 inh	STEP block	DNMT1 block	SUMO1 PPI mod	GRK2 inh confirm	FAM quench CP1	others
Cc1ccc(-c2nc3c(c(=O)c4ccccc4n3C)c(=O)n2-c2ccc(F)cc2)cc1	-1	3	5	1	27	-60	x	x
O=C(Nc1ccc2c(c1)OCCO2)C1C(c2ccccc2)=Nc2ccccc2N1C(=O)c1cccnc1 (stereo not given)	1	x	x	x	x	-12	x	x
Cc1ccc(NC(=O)CC2Oc3ccc(C)cc3NC2=O)c(C)c1 (stereo not given)	-1	-1	0	-4	2	-3	x	x
O=[N+]([O-])c1cccc2c(S(=O)(=O)N3CCOCC3)cccc12	21	32	89*	59*	14	-25	14	100
Cc1c(Cl)cccc1NS(=O)(=O)c1ccc2c(c1)C1C=CCC1C(c1ccc(C(=O)O)cc1)N2 (stereo not given)	26	26	52*	2	87*	50*	4	93
O=C(Nc1ccc2c(c1)OCO2)c1ccc2nc([C@@H]3O[C@H](CO)[C@H](O)[C@H](O)[C@H]3O)[nH]c2c1	-1	x	x	1	5	2	x	x
CC(NC(=O)C1CCCN(S(=O)(=O)N2CCOCC2)C1)c1ccccc1 (stereo not given)	-1	-5	2	0	2	-7	-1	95
C#CCOCCOCCOCCNc1nc(N2CCN(C(=O)CCCCCCCCCCNC(=O)[C@H]([C@@H](C)CC)n3cc(CCCCCN)nn3)CC2)nc(N2CCN(C(=O)CCCCCCCCCCNC(=O)[C@@H]([C@H](C)CC)n3cc(CCCCCN)nn3)CC2)n1	x	x	0	x	x	x	x	x
COc1ccc(Cn2nnnc2C(c2ccccn2)N2CCN(c3cc(Cl)ccc3C)CC2)cc1 (stereo not given)	6	-5	0	-2	-13	-7	x	x
COc1cc(Cl)ccc1OC1(C)CCN(Cc2ccc3ccccc3c2)C1 (stereo not given)	1	x	x	0	-2	2	x	x
Cc1ccc2cc(CCNC(=O)C(=O)c3c[nH]c4ccccc34)c(=O)[nH]c2c1	0	-8	71*	-2	-5	14	17	98
CN(C)S(=O)(=O)c1ccc(Cl)c(NC(=O)CN2C(=O)NC(C)(C3CC3)C2=O)c1 (stereo not given)	-1	-9	0	-4	1	7	x	x
O=C(c1cc(-c2ccncc2)nc2ccc(Br)cc12)N1CCN(c2ccccn2)CC1	1	-2	93*	5	-4	-9	-5	98
NC(=O)N(CCC(=O)O)c1ccccc1	-2	20	78*	1	15	6	x	x	GRK2 confirm 2=29;FAM quench CP2=99
O=C1/C(=C\c2ccc(-c3ccccc3Cl)o2)SC(=S)N1CC1CCCO1 (stereo not given)	5	8	51*	-2	2	-20	36	108
COc1ccccc1C(CNC(=O)c1oc2ccccc2c1C)N1CCCC1 (stereo not given)	2	-4	0	-3	-2	-2	x	x
Cc1oc(/C=N/NC(=O)CC2(C)OCCO2)cc1Br	-2	-3	35	-1	-3	-8	1	99
CC(=O)c1cccc(NC(=O)C2CC(=O)N(c3ccc4c(c3)OCCO4)C2)c1 (stereo not given)	-1	-3	0	0	0	3	x	x
Cc1c(NS(=O)(=O)c2ccc3[nH]c(=O)[nH]c3c2)c(=O)n(-c2ccccc2)n1C	-1	3	75*	0	34	-1	1	106
COCCN(C(=O)c1cc2c(s1)CCCCC2)c1c(N)n(CC(C)C)c(=O)[nH]c1=O	1	12	0	-2	-2	0	x	x
CN(C)CCCn1c(SCc2c(Cl)cccc2Cl)nnc1-c1ccncc1	-4	-5	44*	-1	1	-1	x	x	GRK2 confirm 2=2;FAM quench CP2=99
Cc1ccsc1C(=O)OCC(=O)c1cc(C)n(C)c1C	2	-5	46*	0	-5	2	x	x	GRK2 confirm 2=12;FAM quench CP2=u
CC(=O)NCCNc1nc2c(-c3cccc(C)c3)nnn2c2ccccc12	1	-8	65*	-1	0	2	15	105
CCn1ccnc1CNC(=O)c1ccc(OC2CCN(C(=O)COC)CC2)cc1	-1	4	0	-1	1	0	3	97
Cc1ccc(/C=N/NC(=O)c2cccc(S(=O)(=O)Nc3ccccc3Cl)c2)o1	0	-14	0	4	0	35	x	x
SMILES	LMPTP inh	Scp-1 inhibitor	GRK2 inh	STEP block	DNMT1 block	SUMO1 PPI mod	GRK2 inh confirm	FAM quench CP1	others
CCOc1ccc(NC(=O)CN(C)C(=O)COc2cccc3c2OC(C)(C)C3)cc1OCC	-1	4	98*	-1	-5	3	0	96
O=S(=O)(Nc1cccc2c1CCCC2)c1ccc(Cl)cc1	2	-5	3	0	-3	1	x	x
COc1ccccc1N1CCN(C(c2cccs2)C(C)NC(=O)c2ccncc2)CC1 (stereo not given)	0	3	0	0	2	-2	x	x
Cc1ccccc1S(=O)(=O)Cc1ccc(C(=O)N2CCN(c3ccccc3F)CC2)o1	1	-2	2	0	2	4	x	x
CC(=O)c1ccc(NC(=O)CSc2nnc(NC(=O)c3ccco3)s2)cc1	2	-10	46*	-1	-1	6	x	x	GRK2 confirm 2=-17;FAM quench CP2=99
Cc1cc([N+](=O)[O-])cc(C)c1OCC(=O)N/N=C/c1ccc(OC(=O)c2ccccc2)cc1	1	-6	4	2	12	-4	x	x
CCOc1ccccc1N(C(=O)Cn1nnnc1-c1ccc(C)o1)C(CC)C(=O)NC(C)(C)C (stereo not given)	0	-9	97*	0	0	-1	-1	102
Cc1cnnn1-c1ccc(C(=O)CCl)cc1	0	3	56*	-2	-2	-3	-52	98
C[C@H]1CN([C@@H](C)CO)C(=O)CCCn2cc(nn2)CO[C@@H]1CN(C)C(=O)Nc1ccc(F)cc1	-1	x	x	0	5	8	x	x
O=C(O)C1C2C=CC(C3CC23)C1C(=O)O (stereo not given)	-1	10	18	5	16	-2	x	x	GRK2 confirm 2=6;FAM quench CP2=101
CCOc1ccc2nc(NC(=O)C3CCCN(S(=O)(=O)c4cccc5nonc45)C3)sc2c1 (stereo not given)	1	-4	3	1	-11	-8	x	x

Source: PubChem BioAssay
